# Results gathered from unrelated publications.
# Lines come from different studies, so protocols differ.
# Target: Myosin light chain kinase (MYLK3, Homo sapiens, UniProt Q32MK0)
# Residues used in one study (Q32MK0 1-819): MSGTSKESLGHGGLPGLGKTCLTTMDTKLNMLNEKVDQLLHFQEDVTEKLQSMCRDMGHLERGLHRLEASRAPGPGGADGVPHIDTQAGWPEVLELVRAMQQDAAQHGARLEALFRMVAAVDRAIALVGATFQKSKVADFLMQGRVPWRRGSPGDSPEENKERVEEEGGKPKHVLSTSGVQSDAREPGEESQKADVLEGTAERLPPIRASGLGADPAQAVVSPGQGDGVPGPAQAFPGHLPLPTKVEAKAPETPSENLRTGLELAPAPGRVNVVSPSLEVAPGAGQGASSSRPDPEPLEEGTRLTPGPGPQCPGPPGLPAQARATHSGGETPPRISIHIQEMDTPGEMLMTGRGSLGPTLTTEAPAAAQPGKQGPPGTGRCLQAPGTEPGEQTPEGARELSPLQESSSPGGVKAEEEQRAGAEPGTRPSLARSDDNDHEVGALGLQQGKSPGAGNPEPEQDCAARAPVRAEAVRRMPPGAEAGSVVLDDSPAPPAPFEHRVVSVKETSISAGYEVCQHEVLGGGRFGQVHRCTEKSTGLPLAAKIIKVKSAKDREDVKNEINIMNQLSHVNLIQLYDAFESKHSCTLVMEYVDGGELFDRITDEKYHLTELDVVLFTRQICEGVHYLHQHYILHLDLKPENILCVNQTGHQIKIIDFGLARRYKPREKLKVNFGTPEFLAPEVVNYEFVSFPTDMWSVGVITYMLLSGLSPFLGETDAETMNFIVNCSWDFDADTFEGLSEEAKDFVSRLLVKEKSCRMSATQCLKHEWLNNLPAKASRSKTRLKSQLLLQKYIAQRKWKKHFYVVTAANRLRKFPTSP
SMILES,test,conditions,remaining binding [%]
c1cncc(-c2cccc(Nc3nccc(NC4CCCCC4)n3)c2)c1,"binding, competition with immobilised ligand",10 µM,100
O=C(c1ccc(Nc2ncc(Cl)c(-c3cc4ccccc4s3)n2)cc1)N1CCC(N2CCCC2)CC1,"binding, competition with immobilised ligand",1 µM,2
C[C@@H](c1ccc(-n2cnc3c(N)ncnc32)cc1)N1CCc2nn(C)c(Cc3ccccc3)c2C1=O,"binding, competition with immobilised ligand",0.1 µM,100
CC1CCCN1c1nccc(-c2cnn3ncccc23)n1 (stereo not drawn),binding,1 µM,100
CCS(=O)(=O)c1cc2cc(C[C@](O)(CC(C)(C)c3ccc(F)cc3C(N)=O)C(F)(F)F)[nH]c2cn1,"cell-free assay, competition with immobilised ligand",1 µM,74
CCN1CCN(Cc2ccc(C(=O)Nc3ccc(C)c(Oc4ccc5c(c4)CC(=O)N5)c3)cc2C(F)(F)F)CC1,"binding, competition with immobilised ligand",1 µM,100
O=C(c1ccc(Nc2nccc(-c3cc4ccccc4s3)n2)cc1)N1CCC(N2CCCC2)CC1,"binding, competition with immobilised ligand",1 µM,2.5
COc1ccnn2ncc(-c3ccnc(N(C)C)n3)c12,binding,1 µM,71
CS(=O)(=O)N1CCCC(NC(=O)[C@H](CCC2CCCCC2)NC(=O)c2ccc(CNC(=O)c3cnc4ccccn34)cc2)C1 (stereo partly drawn),"cell-free assay, competition with immobilised ligand",0.1 µM,88
N[C@H]1CCN(c2nccc(-c3cnn4ncccc34)n2)C1,binding,1 µM,88
Nc1c(C(=O)NCc2ccc(C(=O)NCCCC3CCCCC3)cc2)cnn1-c1ccccc1,"cell-free assay, competition with immobilised ligand",0.1 µM,100
C=CC(=O)N1CCC(C(=O)NCC(=O)N2CCN(c3nc(-c4cnc(N)nc4C(F)F)nc(N4CCOCC4)n3)CC2)CC1,"binding, competition with immobilised ligand",1 µM,92
CNC(=O)[C@@H]1CC[C@@H](n2c(-c3ccc4cnccc4c3)nc3ccc(C(=O)NCc4cccc(C(N)=O)c4)cc32)C1,"binding, competition with immobilised ligand",1 µM,100
c1cnn2ncc(-c3ccnc(N4CCC45COC5)n3)c2c1,binding,1 µM,100
O=C(Nc1c[nH]nc1C(=O)NC1CCNCC1)c1cc(F)cc(F)c1,"binding, competition with immobilised ligand",1 µM,90
O=C(Nc1cccnn1)N1CCC(=Cc2cccc(Oc3ccc(C(F)(F)F)cn3)c2)CC1,"cell-free assay, competition with immobilised ligand",1 µM,100
C[C@@H]1CCN(c2nccc(-c3cnn4ncccc34)n2)C1,binding,1 µM,91
NS(=O)(=O)c1cc(NC(=O)Cc2ccccc2)ccc1Oc1cccc(Cl)c1,"cell-free assay, competition with immobilised ligand",1 µM,89
O=C(c1ccc(Nc2ncc(Cl)c(-c3ccc(Cl)s3)n2)cc1)N1CCC(N2CCCC2)CC1,"binding, competition with immobilised ligand",1 µM,6.7
COc1ccc2c(c1)O[C@H](c1ccc(OC)c(OC)c1)C[C@@H]2NC(=O)C1(c2ccc3c(c2)OC(F)(F)O3)CC1,"cell-free assay, competition with immobilised ligand",1 µM,95
CN(CCCC(F)(F)F)c1nccc(-c2cnn3ncccc23)n1,binding,1 µM,100
